# Source: PubChem BioAssay
# Sampled rows, rich in hits. Any-hit rate of the full collection: about 1.8%.
# CHRM4 agonist: human M4 muscarinic receptor agonists, primary screen, CHO-K1 cells, Fluo-8 calcium fluorescence. Muscarinic acetylcholine receptor M4 (Homo sapiens), P08173. CHO-K1 hM4/Gqi5; vehicle 0%, full acetylcholine response 100%. activation, % at 3 µM. 360,000 compounds, 0.14% hits. AID 624127, 2012;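 active = activation above the run mean over all test wells plus 3 SD, cut at about 32% in these data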;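 note: peak over basal fluorescence ratio per well then scaled between controls; 0% = DMSO wells and 100% = acetylcholine at EC100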
# Target sequence (P08173 whole entry, looked up): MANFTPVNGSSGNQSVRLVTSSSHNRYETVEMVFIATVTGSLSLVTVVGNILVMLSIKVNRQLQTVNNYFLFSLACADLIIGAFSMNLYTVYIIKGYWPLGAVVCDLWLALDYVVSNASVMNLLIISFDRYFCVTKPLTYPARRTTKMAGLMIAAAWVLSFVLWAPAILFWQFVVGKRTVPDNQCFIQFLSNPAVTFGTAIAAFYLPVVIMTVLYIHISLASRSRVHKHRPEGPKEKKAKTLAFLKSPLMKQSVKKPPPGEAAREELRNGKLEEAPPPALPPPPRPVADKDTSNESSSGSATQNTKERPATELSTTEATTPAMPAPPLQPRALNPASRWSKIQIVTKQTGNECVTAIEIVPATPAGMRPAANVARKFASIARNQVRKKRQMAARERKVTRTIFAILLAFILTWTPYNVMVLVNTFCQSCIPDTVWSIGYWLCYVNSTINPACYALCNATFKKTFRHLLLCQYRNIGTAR
# CHRM5 agonist: human M5 muscarinic receptor agonists, primary screen, CHO-K1 cells, Fluo-8 calcium fluorescence; Muscarinic acetylcholine receptor M5 (Homo sapiens), P08912; CHO-K1 hM5 cells; 0% DMSO wells, 100% maximal acetylcholine response; activation, % at 3 µM; 360,000 compounds, 0.19% hits; AID 624037, 2012;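 active = activation above the run's mean over test compounds plus 3 SD, cut at about 23% in these data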;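 note: signal is peak over basal fluorescence ratio across the kinetic read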
# M4 PAM: human M4 muscarinic receptor positive allosteric modulators, primary screen, CHO-K1 cells, Fluo-8 calcium fluorescence; 360,000 compounds, 0.4% hits; CHO-K1 hM4/Gqi5, ACh EC20; 0% = ACh EC20, 100% = maximal ACh; activation, % at 3 µM;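 active = activation above its plate's cutoff, the mean activation of sample wells plus 3 SD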
# M5 antag: human M5 muscarinic receptor antagonists, primary screen, CHO cells, Fluo-8 calcium fluorescence; Muscarinic acetylcholine receptor M5 (Homo sapiens), P08912; CHO-hM5 cells, ACh EC80; inhibition, % at 3 µM; 360,000 compounds, 0.59% hits; AID 624040, 2012;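 active = inhibition above a per-plate cutoff, the mean of that plate's test compounds plus 3 SD, cut at about 27% in these data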;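 note: 0% = acetylcholine EC80 with DMSO and 100% = DMSO without agonist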
# M5 PAM: human M5 muscarinic receptor positive allosteric modulators, primary screen, CHO-K1 cells, Fluo-8 calcium fluorescence; Muscarinic acetylcholine receptor M5 (Homo sapiens), P08912; CHO-K1 hM5, ACh EC20 PAM; 0% = ACh EC20, 100% = ACh EC100; activation, % at 3 µM; 360,000 compounds, 0.3% hits; AID 624038, 2012;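 active = activation above the run cutoff, the mean activation of all test compounds plus 3 SD, cut at about 18% in these data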
#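 System: CHO-K1 cell line with stable human muscarinic M5 receptor expression | Also added: EC20 acetylcholine as agonist stimulus | Compound: One concentration, 3 µM final (nominal) | Timing: Fluo-8 loading 80 min at 37 °C plus 30 min room temperature | Measured by: Fluo-8 calcium dye fluorescence, kinetic read | Read-out basis: % activation, ACh-normalized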
# CHRM4 antagonist: human M4 muscarinic receptor antagonists, primary screen, CHO cells, Fluo-8 calcium fluorescence. Muscarinic acetylcholine receptor M4 (Homo sapiens), P08173. CHO-hM4 cells, ACh EC80. inhibition, % at 3 µM. 360,000 compounds, 0.73% hits. AID 624125, 2012;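 active = inhibition above its plate's cutoff, the mean inhibition of sample wells plus 3 SD, cut at about 27% in these data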;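 note: 0% = acetylcholine EC80 with DMSO and 100% = DMSO without agonist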
# Active calls of the source: *.
SMILES,CHRM4 agonist,CHRM5 agonist,M4 PAM,M5 antag,M5 PAM,CHRM4 antagonist
COc1ccccc1CNC(=O)CCNS(=O)(=O)c1cccc2nonc12,4,-1,-4,5,3,-3
CCOc1cc(N(CC)CC)ccc1/C=C(/C#N)c1nc2ccccc2[nH]1,6,-1,-6,-2,-11,3
O=C(Nc1cccc2ccccc12)c1ccc2sc([C@H]3C[C@H](O)[C@@H](CO)O3)nc2c1,3,0,-11,3,-7,8
COc1ccc(-c2[nH]ncc2Oc2ccccc2OC)c(O)c1,2,1,19*,-2,-3,-19
COc1ccccc1N/C=C/c1onc(C)c1[N+](=O)[O-],2,15,-1,23,-13,40*
Cn1cnc([N+](=O)[O-])c1S(=O)(=O)Oc1ccc(Cl)cc1,3,-3,-9,26,-14,28*
CCOC(=O)N1CCC(NC(=S)Nc2ccc3nc(N4CCN(CC)CC4)cc(C)c3c2)CC1,-2,0,-31,3,1,37*
COCCNc1nc(N2CCCCC2)c2cnn(C)c2n1,1,-2,0,-26,18*,3
CC1CCN(C(=O)COC(=O)c2ccc3ccccc3n2)CC1,0,1,-2,-4,-5,4
CC(=O)Nc1cccc(-c2ccnc3c2CC(C)(C(=O)Nc2ccc(Cl)cc2)O3)c1 (stereo not given),3,2,-4,0,-3,-1
CC(=O)N(Cc1ccccc1)c1ccc(C(=O)O)cc1,1,-2,4,3,25*,-12
Cc1ccc(C(=O)c2nccn2C)cc1C,0,-3,5,8,2,-3
CCC1CCCCN1CCCNS(=O)(=O)c1ccc2c(c1)oc(=O)n2C (stereo not given),0,-3,-5,14,-3,-1
O=C(NCc1ccco1)C1CCN(C(=O)c2ccc(Cl)cc2Cl)CC1,0,1,-1,7,-2,-1
CCOC(=O)C1=C(CS(=O)(=O)c2ccc(C)cc2)NC(=O)NC1c1ccc(O)c(OC)c1 (stereo not given),0,3,18,-11,20*,-4
COc1ccccc1NC(=O)c1cc2c(=O)n(C)c3ccccc3c2n1C,10,-3,-22,15,-17,54*
CC(C)[N+](C)(C)CC#CC(O)(c1ccccc1)c1ccccc1,1,-18,-60,100*,-32,99*
CC1(C(=O)NS(=O)(=O)c2ccc(Cl)cc2)CCN1C(=O)C1(c2ccc(Cl)cc2)CCC1 (stereo not given),-1,0,2,9,-3,-6
COc1cccc2c1C(=O)c1c(O)c3c(c(O)c1C2=O)CC(O)(C(=O)CO)CC3OC1CC(N(C)C)C(O)C(C)O1 (stereo not given),13,55*,-3,35*,-32,7
C=CCN1C(=O)/C(=C/C=C2/N(CC)c3ccc(S(=O)(=O)N(C)C)cc3N2CC)SC1=S,5,24*,-11,-7,-7,0
CC1=C/C(=N\OS(=O)(=O)c2ccccc2)C(C(C)C)=CC1=O,1,27*,-9,79*,-9,18
O=C(CN1CCC(NC(=O)c2cccc(F)c2)CC1)NCc1cccs1,3,-1,24*,17,-1,-3
Cc1ccc(NC(=O)CSCc2nc3c(nnn3Cc3ccc(F)cc3)c(=O)[nH]2)c(C)c1,2,6,9,-14,21*,-8
CC12CC3(C)CC(C)(C1)CC(C(=O)NC(=S)N1CCCC1)(C2)C3,0,-5,8,-1,-8,-3
COc1ccccc1NC(=O)Nc1ccnn1C1CCN(C(=O)C2CCOC2)CC1 (stereo not given),-1,0,-6,-2,5,10
SMILES,CHRM4 agonist,CHRM5 agonist,M4 PAM,M5 antag,M5 PAM,CHRM4 antagonist
COc1ccc(S(=O)(=O)N2CCCCC2)cc1NC(=O)CNc1ccc(F)cc1C,1,2,14,-3,5,-11
O=C(Nc1cccc(Cl)c1)Nc1csc([N+](=O)[O-])c1,15,2,6,28*,-26,19
CCCCOC(=O)Nc1ccc2c(C)cc(=O)oc2c1,0,-3,30*,0,-5,-10
COc1cc(C(=O)NCc2ccccc2)ccc1OC(F)F,0,-2,3,10,-6,-1
O=C(Nc1ccc(N2CCN(C(=O)c3ccc(Cl)cc3)CC2)cc1)c1cccnc1,9,4,-6,3,-6,11
CC(C)C[C@@H]1Cc2[nH][nH]c(=O)c2[C@H](C)O1,0,3,8,-3,2,-4
Cc1csc(SCC(=O)Nc2sc3c(c2C#N)CCC3)n1,-1,0,4,-3,5,4
CC1CCC(NS(=O)(=O)c2ccc(N3CCCC3=O)cc2)CC1 (stereo not given),31,8,-13,17,14,32*
O=C(CCCN1C(=O)/C(=C\c2cccs2)SC1=S)Nc1cccc(C(=O)O)c1,1,-2,21*,-5,0,-20
CCCCCCCCN1N=N[C@H]2[C@H]1[C@@H]1C[C@H]2N(C(=O)OC(C)(C)C)O1,3,-3,-15,3,-10,31*
Cc1ccc(NS(=O)(=O)c2c(C)[nH]c(C)c2C(=O)N2CCCCC2)cc1C,2,-5,10,6,-4,-14
OC(C#CCN1CCOCC1)(c1ccccc1)C1CC1 (stereo not given),0,-4,2,0,2,5
CC(=O)Nc1ccc(NC2=C/C(=N/S(=O)(=O)c3cccs3)c3ccccc3C2=O)cc1,15,3,-9,28*,-5,11
Cc1cccc(N2CC(C(=O)Nc3nnc(SCc4cccnc4)s3)CC2=O)c1 (stereo not given),4,-2,5,-2,1,1
Cc1cc(C(=O)CSc2nc3ccccc3[nH]2)c(C)n1CC1CCCO1 (stereo not given),35*,10,-17,60*,-23,66*
CCOC(=O)CSc1nc(N)nc(C)c1Cl,2,-10,-7,27*,-19,7
CC(=O)c1sc2nc(-c3ccc(C)cc3)c3c(c2c1N)CCCC3,-1,-2,-12,4,-2,-3
Cc1ccc(CCNC(=O)CCn2ccc3cc(S(=O)(=O)N4CCCC4)ccc32)cc1,1,-2,-3,2,3,-2
Cc1nc2ccccc2n1CC(O)COc1ccccc1Cl (stereo not given),11,3,-25,24,-25,30*
